Measurements: ChEMBL document CHEMBL4610085, “Boholamide A, an APD-Class, Hypoxia-Selective Cyclodepsipeptide” (J Nat Prod, 2020)
Active and inactive are the calls of the source. No cut-off for these calls is given here.

Legend:
U-87 MG [1] = assay: Cytotoxicity against human U87MG cells assessed as reduction in cell viability after 48 hrs under normoxia condition by MTT assay; assay type: functional, cell-based, U-87MG ATCC
Procedure, shortened: (§1)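 U87MG in DMEM with 10% FBS, 2 mM L-glutamine, penicillin/streptomycin; seeded 10,000 cells/well, 24 h at 37 °C, then exposed to compound at varying concentrations for 48 h at 37 °C either in a CO₂ incubator (normoxia) or a hypoxic chamber. MTT (0.5 mg/mL in PBS) added 2 h, DMSO solubilisation, absorbance 570 nm; IC50 by curve fitting; triplicate biological replicates.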

U-87 MG [2] = assay: Cytotoxicity against human U87MG cells assessed as reduction in cell viability after 48 hrs under hypoxia condition by MTT assay; assay type: functional, cell-based, U-87MG ATCC; procedure, shortened: as §1
U-87 MG [3] = assay: Selectivity index, ratio of IC50 for cytotoxicity against human U87MG cells under normoxia condition to IC50 for cytotoxicity against human U87MG cells under hypoxia condition incubated for 48 hrs by MTT assay; assay type: functional, U-87MG ATCC
[4] = Cytotoxicity against human CH157 cells assessed as reduction in cell viability after 48 hrs by MTT assay; assay type: functional, cell-based
Huh-7 = assay: Cytotoxicity against human HuH7 cells assessed as reduction in cell viability after 48 hrs by MTT assay; assay type: functional, cell-based; conditions: Huh-7, 48 h
Procedure, shortened: (§2)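 Cells seeded at 10,000/well, left 24 h at 37 °C, then exposed to a range of concentrations for 48 h at 37 °C, either in a CO2 incubator (normoxia) or in a hypoxic chamber. MTT (0.5 mg/mL in PBS) was added for 2 h, DMSO was added, and absorbance was read at 570 nm. IC50 was fitted from the curves. Triplicate biological replicates.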

A549 = assay: Cytotoxicity against human A549 cells assessed as reduction in cell viability after 48 hrs by MTT assay; assay type: functional, cell-based; conditions: A549, 48 h; procedure, shortened: as §2
CHO = assay: Cytotoxicity against […] assessed as reduction in cell viability after 48 hrs by MTT assay; assay type: cell-based; conditions: Cricetulus griseus; procedure, shortened: as §2
DRG neuron [5] = assay: Induction of calcium influx in STOCK Tg(CalcaEGFP)FG104Gsat/Mmucd) mouse DRG neurons harboring CGRP-GFP assessed as increase in cytoplasmic Ca2+ pulse at 10 nM after 15 secs by […]; assay type: functional, cell-based
Procedure, shortened: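 DRG neurons from CGRP-GFP mice, Fura2-AM loaded, imaged as 340/380 nm ratio. Compound applied as a 15-second pulse, with concentrations down to ~10 nM tested. Neuron classes assigned by pharmacological markers and IB4/CGRP-GFP.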

DRG neuron [6] = assay: Irreversible induction of calcium influx in STOCK Tg(CalcaEGFP)FG104Gsat/Mmucd) mouse DRG neurons harboring CGRP-GFP assessed as increase in cytoplasmic Ca2+ pulse at 1 uM after 15 secs by […]; assay type: functional, cell-based
Procedure, shortened: (§3)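 Lumbar DRG L1–L6 from CGRP-GFP mice, dissociated with 0.25% trypsin for 20 min and triturated. Cultured ~16–24 h at 37 °C, 5% CO2, in MEM/10% FBS/HEPES/glucose, pH 7.4, then loaded with 4 μM Fura2-AM for 1 h. Ratio 340/380 nm excitation, 510 nm emission, recorded at room temperature during ~1 h pharmacology sequence. IB4 stain afterwards; cells classed by AITC, menthol, capsaicin, kM-RIIIJ, IB4 and CGRP-GFP.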

[7] = Induction of calcium influx in STOCK Tg(CalcaEGFP)FG104Gsat/Mmucd) mouse DRG neurons harboring CGRP-GFP assessed as increase in cytoplasmic Ca2+ at 500 nM after 7 secs by Alexa-Flour 647 Isolectin B4 staining based assay relative to control; assay type: functional, DRG neuron; procedure, shortened: as §3
[8] = Induction of calcium influx in STOCK Tg(CalcaEGFP)FG104Gsat/Mmucd) mouse DRG neurons harboring CGRP-GFP assessed as increase in cytoplasmic Ca2+ in at 500 nM after 7 secs by Alexa-Flour 647 Isolectin B4 staining based assay relative to control; assay type: functional, DRG neuron; procedure, shortened: as §3
[9] = Induction of calcium influx in STOCK Tg(CalcaEGFP)FG104Gsat/Mmucd) mouse DRG neurons harboring CGRP-GFP assessed as increase in cytoplasmic Ca2+ at 1 uM after 7 secs by Alexa-Flour 647 Isolectin B4 staining based assay relative to control; assay type: functional, DRG neuron; procedure, shortened: as §3
DRG neuron [10] = assay: Induction of cell death in STOCK Tg(CalcaEGFP)FG104Gsat/Mmucd) mouse DRG neurons N15 cells harboring CGRP-GFP at 1 uM 7 secs by Alexa-Flour 647 Isolectin B4 staining based light micrographic method; assay type: functional; procedure, shortened: as §3
Cerebral cortex [11] = assay: Induction of cell death in mouse brain cortex assessed as increase in cytoplasmic Ca2+ accumulation at 1 uM by Alexa-Flour 647 Isolectin B4 staining based assay; assay type: functional, tissue-based
Cerebral cortex [12] = assay: Induction of cell death in mouse brain cortex assessed as increase in cell lysis at 1 uM after 5 secs by Alexa-Flour 647 Isolectin B4 staining based assay; assay type: functional, tissue-based
[13] = Toxicity in TuAB zebra fish embryo at 10 to 1000 nM dosed at 6 hpf and measured after 1 day postfertilization by bright field microscopic method; assay type: organism-based, Danio rerio; conditions: zebrafish, in vivo, 24 h, 1 µM
Procedure, shortened: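 TuAB zebrafish embryos exposed to compound or DMSO vehicle from 6 hpf to 1 dpf at 28.5 °C, then assessed by bright-field stereomicroscope imaging.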

Compound | IC50 (U-87 MG [1]) [µM] | IC50 (U-87 MG [2]) [µM] | Ratio IC50 (U-87 MG [3]) | IC50 [4] [µM] | IC50 (Huh-7) [µM] | IC50 (A549) [µM] | IC50 (CHO) [µM] | Activity (DRG neuron [5]) | Activity (DRG neuron [6]) | Activity [7] [%] | Activity [8] [%] | Activity [9] [%] | Activity (DRG neuron [10]) | Activity (Cerebral cortex [11]) | Activity (Cerebral cortex [12]) | Activity [13]
COc1cccc2c1C(=O)c1c(O)c3c(c(O)c1C2=O)C[C@@](O)(C(=O)CO)C[C@@H]3O[C@H]1C[C@H](N)[C@H](O)[C@H](C)O1 [DOXORUBICIN] | 0.45 | 0.98 | 0.45 | – | – | – | – | – | – | – | – | – | – | – | – | –
Cn1nnc2c(C(N)=O)ncn2c1=O [TEMOZOLOMIDE] | 640 | 1100 | 0.6 | – | – | – | – | – | – | – | – | – | – | – | – | –
C=C1/C=C/C(=O)NCC(=O)N[C@@H](C(C)C)C(=O)O[C@@H]([C@H](C)C[C@@H](C)CCC)[C@H](OC)C(=O)N1 | 0.41 | 0.12 | 3.6 | 0.098 | 0.19 | 0.39 | 0.39 | Active | Active | 8 | 61 | 34 | Active | Active | Active | Non-Toxic
